Assays:
Type in all cases: biochemical, Lacticaseibacillus casei
Conditions in all cases: 80 mM sodium acetate pH 4.0, 37 °C
LBCZ_0230 [1] = experiment: o-nitrophenol release, A400
Outline: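 The enzyme was C-terminally His6-tagged, expressed in E. coli BL21(DE3) and purified on Ni²⁺ affinity. Protein was quantified by amino acid analysis. o-Nitrophenyl β-D-galactopyranoside at 0.05-1 mM was incubated with enzyme at 37 °C for 10 min and stopped with 1 M Na₂CO₃. Released o-nitrophenol was read at A400. Km was fitted by nonlinear Michaelis-Menten regression from three independent experiments (mean ± SD).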

LBCZ_0230 [2] = experiment: D-galactose release, L-arabinose/D-galactose assay kit
Outline: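 Recombinant C-terminally His6-tagged enzyme was expressed in E. coli BL21(DE3) and Ni²⁺-affinity purified. Lacto-N-biose I or galacto-N-biose at 0.1-2 mM was reacted with enzyme at 37 °C for 10 min. Reactions were stopped at 80 °C for 3 min and D-galactose was quantified. Km came from Michaelis-Menten nonlinear regression, as mean ± SD of three independent experiments.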

LBCZ_0230 [3] = experiment: p-nitrophenol release, A400
Outline: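 Purified recombinant His6-tagged enzyme (E. coli BL21(DE3), Ni²⁺ column) was assayed on p-nitrophenyl β-D-galactopyranoside over 0.0125-0.5 mM. Incubation ran at 37 °C for 10 min and was quenched with 1 M Na₂CO₃. p-Nitrophenol was measured at A400. Km was obtained by nonlinear Michaelis-Menten fitting, as mean ± SD of three independent experiments.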

Row | Km (LBCZ_0230 [2]) | SMILES | further results
1 |  | O=[N+]([O-])c1ccccc1O[C@@H]1O[C@H](CO)[C@H](O)[C@H](O)[C@H]1O [oNPGal] | Km (LBCZ_0230 [1]): 50.1 ± 2.3 µM
2 | 707 ± 18 µM | CC(=O)N[C@H]1C(O)O[C@H](CO)[C@H](O)[C@@H]1O[C@@H]1O[C@H](CO)[C@H](O)[C@H](O)[C@H]1O (stereo partly shown) [GNB] | 
3 | 238 ± 5 µM | CC(=O)N[C@H]1C(O)O[C@H](CO)[C@@H](O)[C@@H]1O[C@@H]1O[C@H](CO)[C@H](O)[C@H](O)[C@H]1O (stereo partly shown) [LNB] | 
4 |  | O=[N+]([O-])c1ccc(O[C@@H]2O[C@H](CO)[C@H](O)[C@H](O)[C@H]2O)cc1 [pNPGal] | Km (LBCZ_0230 [3]): 20.9 ± 1.3 µM

From paper PMC10432377 (Journal of Applied Glycoscience, 2023)
